This is an account of results in PMC3984478 (Cancer cell, 2012).

Common to all, as to format: cell-based, human
The subject of assay [1] is GCB-DLBCL cell lines (OCI-Ly7 and OCI-Ly1). The experiment in a line: Growth inhibition, ATP-based luminescent assay. To be noted: 50 µM, 48 hr. The essentials: (§1)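 Cells received a single dose of test compound over a concentration range and proliferation was read at 48 hr by luminescent ATP quantification. Luminescence was converted to cell number using per-line standard curves built from trypan blue counts. Viability was normalised to controls and expressed as 1 − fractional viability, and GI25/GI50 were fitted. Experiments were run three times in triplicate.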

Another assay relates to OCI-Ly10 cells. As to the kind of experiment: Growth inhibition, ATP-based luminescent assay. To be noted: 50 µM, 48 hr. A digest of the protocol:
as §1

For the next assay, the system named is TMD8 cells. The experiment in a line: Growth inhibition, ATP-based luminescent assay. The note with it: 50 µM, 48 hr. A digest of the protocol: as §1
The test system of the next assay is U2932 cells. The experiment in a line: Growth inhibition, ATP-based luminescent assay. The note with it: 50 µM, 48 hr. The essentials: as §1
The subject of a further assay is HLY-1 cells. As to the kind of experiment: Growth inhibition, ATP-based luminescent assay. The note with it: 50 µM, 48 hr. The essentials: as §1
The test system of assay [2] is nuclear c-REL in HBL-1 cells. As to the kind of experiment: c-REL flow cytometry of whole cells or isolated nuclei. To be noted: 200 nM MI-2 or 50 µM Z-VRPR-FMK, 24 hr. A digest of the protocol: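 HBL-1 cells were exposed for 24 hr to 200 nM test compound, to 50 µM Z-VRPR-FMK as positive control, or to vehicle. c-REL was then measured by flow cytometry in whole cells and in isolated nuclei.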

In another assay the test system is OCI-Ly3 cells. The experiment in a line: Growth inhibition, ATP-based luminescent assay. The note with it: 50 µM, 48 hr. A digest of the protocol:
as §1

The next assay relates to HBL-1 cells. The experiment in a line: Growth inhibition, ATP-based luminescent assay. The note with it: 50 µM, 48 hr. A digest of the protocol:
as §1

With Z-VRPR-FMK [reference compound], the response of proliferation entry in assay [1] is “did not respond”; in the assay on OCI-Ly10 cells, “inhibition of proliferation”; in the assay with TMD8 cells, “inhibition of proliferation”; in the assay with U2932 cells, “relatively little response”; in the assay on HLY-1 cells, “relatively little response”; with OCI-Ly3 cells, “inhibition of proliferation”. Besides, the response of proliferation result in the assay with HBL-1 cells was “inhibition of proliferation”. The “nuclear c-REL (flow cytometry)” value in assay [2] is listed as “reduced nuclear c-REL to a similar extent”.
